Screening data deposited in PubChem BioAssay by Broad Institute.
Compounds with a hit are over-represented: about 2.2% of the library has one in this group of screens.
ERp5 inh – blocks human ERp5 reductase activity on insulin. AID 651711. inhibition, % at 9.99 µM. ERp5 insulin aggregation, absorbance 650 nm, 90 min. Q15084. hit rate 0.05% among 350,000;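 active = mean replicate inhibition above about 25%, with every replicate also reaching it, limit read from the data, passing the limit was not always enough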
Target sequence (Q15084 whole entry, looked up): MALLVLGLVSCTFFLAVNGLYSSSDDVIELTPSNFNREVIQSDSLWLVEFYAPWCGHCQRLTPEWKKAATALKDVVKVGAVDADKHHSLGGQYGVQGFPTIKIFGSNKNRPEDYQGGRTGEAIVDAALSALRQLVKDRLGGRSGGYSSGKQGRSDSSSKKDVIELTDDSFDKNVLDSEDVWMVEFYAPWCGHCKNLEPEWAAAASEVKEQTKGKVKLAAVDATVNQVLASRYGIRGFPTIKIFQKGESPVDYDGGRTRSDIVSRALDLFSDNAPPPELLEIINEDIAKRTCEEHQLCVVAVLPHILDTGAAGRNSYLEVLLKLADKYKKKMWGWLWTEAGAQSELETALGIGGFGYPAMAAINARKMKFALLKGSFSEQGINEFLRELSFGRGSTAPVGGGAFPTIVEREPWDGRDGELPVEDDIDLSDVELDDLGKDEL
FN deposit inh – fibronectin deposition inhibition; AH1F fibroblasts, Alexa488-fibronectin deposition fluorescence, overnight; inhibition, % at 12.6 µM; hit rate 0.086% among 350,000; AID 743247;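 active = mean inhibition across replicates of 30% or more, regardless of how many single replicates reach that level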;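 also: positive control wells lacked labelled fibronectin entirely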
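test system = AH1F fibroblasts assembling fluorescent fibronectin matrix | quantity = 10000 AH1F cells per well | buffer or medium = DMEM plus 2% serum, read in PBS | doses = single dose, pinned | incubation = 1 h cell attachment, overnight exposure to compound and label | detection = fluorescence at 485 nm excitation, 525 nm emission | read-out basis = inhibition from reduced deposited-fibronectin fluorescence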
PvdQ inh – P. aeruginosa PvdQ acylase inhibition. hit rate 0.063% among 340,000. AID 488965. purified PvdQ acylase, fluorescence plate reader. inhibition, % at 10 µM; in the data active = inhibition above about 30%, passing the limit was not always enough;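 also: 0% = vehicle neutral wells and 100% = reference inhibitor wells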
Env fusion inh – inhibitors of HIV Env-mediated cell fusion; HeLa-JRFL Env/CEM21 cell fusion, luciferase; hit rate 1.1% among 360,000; inhibition, % at 12.3 µM; AID 651610;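 active = mean replicate inhibition score of at least 50 and every replicate individually at or above 50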;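 also: 0% = plate neutral controls and 100% = maraviroc near 300 nM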
PDI turbidity – inhibitors of human protein disulfide isomerase. P07237. PDI insulin aggregation turbidity, A650, 90 min. inhibition, % at 10 µM. hit rate 0.052% among 350,000. AID 588391;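 active = mean inhibition across replicates of 30% or more, whatever share of single replicates reach that level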
rRNA inh HTS – selective bacterial rRNA inhibition in E. coli | E. coli WT GFP vs humanized-ribosome RFP mutants, fluorescence, 24 h; hits give low values; DMSO median 0, no signal -100 | hit rate 1.6% among 350,000 | AID 720706 | GFP signal change (wild-type ribosome), % (test concentration not listed);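 active = significant combined selectivity score with lowered wild-type GFP, culture density cut under 30%, mutant RFP and density less affected; inactive = any of these conditions unmet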
The depositor's hits bear a star; [ ] = dose if it differs, or a comment.

For CCC12C(=O)C(CC)(C(c3ccccc3)=C1c1ccccc1)[C@@H]1C(=O)N(c3ccc(C)cc3)C(=O)C12 (some centres not stated) the results were ERp5 inh -2, FN deposit inh 10, PvdQ inh 0, Env fusion inh 92*, PDI turbidity 3 and rRNA inh HTS 11.
`C[C@@H]1CN([C@@H](C)CO)S(=O)(=O)c2ccc(-c3ccccc3F)cc2O[C@H]1CN(C)C` gave ERp5 inh -5, Env fusion inh 10[16.7 µM] and rRNA inh HTS -4.
Screening O=C(Nc1cccc2ccccc12)N1N=CCC1c1ccccc1 (configuration not stated) returned ERp5 inh 1, FN deposit inh 4, Env fusion inh -2, PDI turbidity -5 and rRNA inh HTS -28*.
`O=C(c1ccccn1)N1C[C@@H]2[C@H](c3ccccc31)[C@H](CO)N2C(=O)Nc1ccccc1` gave ERp5 inh -9 and rRNA inh HTS 4.
Screening COc1ccc(OC)c(-c2cc(C(=O)Nc3c(C)nn(Cc4ccc(Cl)cc4)c3C)no2)c1 returned FN deposit inh 5, PvdQ inh 4, Env fusion inh 87* and PDI turbidity -2.
For C(=N\Nc1nc2ccccc2[nH]1)/c1ccccc1 the results were ERp5 inh -3, FN deposit inh 1, PvdQ inh -1, Env fusion inh -63, PDI turbidity 0 and rRNA inh HTS -53.
C[C@H]1CN([C@@H](C)CO)C(=O)c2cc(NS(=O)(=O)c3cn(C)cn3)ccc2O[C@@H]1CN(C)CC1CCCCC1 was read as ERp5 inh 3, FN deposit inh -8, Env fusion inh -3[16.7 µM] and rRNA inh HTS -7.
CC(C)CC#Cc1cnc2c(c1)C(=O)N([C@H](C)CO)C[C@@H](C)[C@H](CN(C)C(=O)c1ccccc1)O2 was read as ERp5 inh -5, Env fusion inh 12[16.7 µM] and rRNA inh HTS 1.
C[C@@H]1CN([C@@H](C)CO)C(=O)c2ccccc2-c2ccccc2CO[C@@H]1CN(C)S(=O)(=O)c1ccc(C#N)cc1 was read as FN deposit inh 17 and rRNA inh HTS -1.
`C=CCC[C@H](Cc1ccc(F)cc1)C(=O)OC[C@@H](C)NC(=O)[C@H](CC=C)CC(=O)NCCO` gave ERp5 inh 5, FN deposit inh 1, PvdQ inh 3, Env fusion inh 17, PDI turbidity -4 and rRNA inh HTS 5.
N#CCN(N=Nc1ccccc1)c1ccccc1 was read as ERp5 inh -1, FN deposit inh 1, PvdQ inh 75*, Env fusion inh -2, PDI turbidity -6 and rRNA inh HTS 29.
COc1ccccc1Nc1nc(N)nc(-c2oc3ccccc3c2C)n1 was read as FN deposit inh -2, PvdQ inh -16, Env fusion inh -57 and PDI turbidity -3.
For CCCCCCc1cc2cc(-c3nnc(-c4ccccc4OC)o3)c(=O)oc2cc1O the results were FN deposit inh -15, PvdQ inh -35, Env fusion inh 88* and PDI turbidity -2.
For CN1C(=O)c2cc(NC(=O)c3ccc(F)cc3)ccc2OC[C@H]2O[C@H](CC(=O)NCC3CCCCC3)CC[C@H]21 the results were ERp5 inh -2, Env fusion inh 42[16.7 µM] and rRNA inh HTS -5.
`CCOC(=O)C1=C(c2ccccc2)c2ccccc2N(S(=O)(=O)C(F)(F)F)C1C(=O)OCC` (configuration not stated) gave ERp5 inh -4, PvdQ inh -13, Env fusion inh 60*, PDI turbidity 1 and rRNA inh HTS -47.
`Cc1ccc(OCCn2cnc3c(N)ncnc32)cc1` gave PvdQ inh -8, Env fusion inh 23 and PDI turbidity -6.
Screening CC(=O)NC1=NC(=O)/C(=C/c2cc(C)n(-c3ccc(NC(C)=O)cc3)c2C)S1 returned ERp5 inh 0, FN deposit inh -1, PvdQ inh -2, Env fusion inh -24, PDI turbidity 0 and rRNA inh HTS -29*.
For CCCc1cc(=O)oc2c3c(cc(OCC(=O)N4CCC(C(=O)O)CC4)c12)OC(C)(C)CC3 the results were ERp5 inh 7 and rRNA inh HTS -15.
`CC(=O)C[C@@H]1OC[C@H](Cc2ccccc2)N1S(=O)(=O)c1ccc(C)cc1` gave ERp5 inh -2, FN deposit inh 2, Env fusion inh 9 and rRNA inh HTS -28*.
`O=[N+]([O-])c1ccc(N2CCN(S(=O)(=O)c3ccccc3)CC2)cc1NCC1CCCO1` (configuration not stated) gave FN deposit inh 0, PvdQ inh 5, Env fusion inh 5 and PDI turbidity -8.
For COc1ccc(NS(=O)(=O)c2ccc(N3CCCC3)c(NC(=S)Nc3cccc(C)c3C)c2)cc1 the results were PvdQ inh -6, Env fusion inh 149* and PDI turbidity 1.
COc1cccc(OCCCN2CCN(S(=O)(=O)c3ccc(NC(C)=O)cc3)CC2)c1 was read as PvdQ inh -19, Env fusion inh 63* and PDI turbidity -6.
`Cc1ccc2c(c1)nnn2C1CCN(S(=O)(=O)c2ccc(C(=O)N3C(C)CCCC3C)cc2)CC1` (configuration not stated) gave PvdQ inh -9, Env fusion inh 67* and PDI turbidity 8.
`CCOC(=O)c1c(CSc2ccccc2)oc2cc(Br)c(O)c(CN(C)C)c12` gave ERp5 inh 0, FN deposit inh -11, PvdQ inh -15, Env fusion inh 127*, PDI turbidity 15 and rRNA inh HTS -15.
Screening Cc1cc(C(=O)c2ccc3ccccc3c2)c(C)o1 returned ERp5 inh -4, FN deposit inh 10, Env fusion inh 4, PDI turbidity 4 and rRNA inh HTS -23*.
Screening Cc1cc(C(=O)NC2CCCc3c2cnn3-c2ccc(C(C)(C)C)cc2)nn1C (configuration not stated) returned ERp5 inh -1, PvdQ inh 3, Env fusion inh 82*, PDI turbidity -3 and rRNA inh HTS -22.
CCCc1nc2c(=O)n(C)c(=O)nc-2n(C)n1 was read as ERp5 inh 85*, FN deposit inh 5, PvdQ inh 14, Env fusion inh 69*, PDI turbidity 160* and rRNA inh HTS -46.
O=C(Nc1ccc(F)cc1)N[C@H]1C=C[C@H](CC(=O)N2CCOCC2)O[C@H]1CO was read as ERp5 inh 0, FN deposit inh 1, Env fusion inh 11[16.7 µM] and rRNA inh HTS 6.
`CC(C)(O)C(O)COc1c2ccoc2cc2oc(=O)ccc12` (configuration not stated) gave ERp5 inh -2, PvdQ inh -14 and rRNA inh HTS 2.
For O=C(CCc1nc2ccccc2s1)OCC(=O)c1ccc[nH]1 the results were ERp5 inh -1, FN deposit inh -2, PvdQ inh -4, Env fusion inh -6, PDI turbidity 1 and rRNA inh HTS -27*.
